Measured values: ChEMBL document CHEMBL2384917, “Design, synthesis and biological evaluation of novel 3,4,5-trisubstituted aminothiophenes as inhibitors of p53-MDM2 interaction. Part 1” (Bioorg Med Chem, 2013)

Experiments:
[1] = target: Tumour suppressor p53/oncoprotein Mdm2 (Homo sapiens, UniProt Q00987); experiment: (§1) Inhibition of p53-MDM2 (unknown origin) interaction expressed in Escherichia coli BL-21 (DE3) after 1 hr by fluorescence polarization assay
[2] = tested on: A549; experiment: Cytotoxicity against human A549 cells expressing wild type p53 assessed as growth inhibition after 72 hrs by SRB assay; assay type: functional, cell-based; conditions: A549, 72 h
How it was run: (§2)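 Cells seeded in 96-well plates, cultured overnight, then exposed to serial compound concentrations for 72 h. Fixed with 10% (w/v) TCA at 4 °C for 1 h, stained 30 min with 0.4% SRB in 1% acetic acid, washed with 1% acetic acid, bound dye dissolved in 10 mmol unbuffered Tris base, absorbance read at 515 nm. Inhibition calculated relative to untreated control wells; IC50 derived.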

[3] = tested on: PC-3; experiment: Cytotoxicity against human p53-null PC3 cells assessed as growth inhibition after 72 hrs by SRB assay; assay type: functional, cell-based; conditions: PC-3, 72 h; how it was run: as §2
[4] = target: Tumour suppressor p53/oncoprotein Mdm2 (Homo sapiens, UniProt P04637+Q00987); experiment: as §1
Chain of Tumour suppressor p53/oncoprotein Mdm2 (Homo sapiens, UniProt P04637+Q00987) (P04637 whole entry): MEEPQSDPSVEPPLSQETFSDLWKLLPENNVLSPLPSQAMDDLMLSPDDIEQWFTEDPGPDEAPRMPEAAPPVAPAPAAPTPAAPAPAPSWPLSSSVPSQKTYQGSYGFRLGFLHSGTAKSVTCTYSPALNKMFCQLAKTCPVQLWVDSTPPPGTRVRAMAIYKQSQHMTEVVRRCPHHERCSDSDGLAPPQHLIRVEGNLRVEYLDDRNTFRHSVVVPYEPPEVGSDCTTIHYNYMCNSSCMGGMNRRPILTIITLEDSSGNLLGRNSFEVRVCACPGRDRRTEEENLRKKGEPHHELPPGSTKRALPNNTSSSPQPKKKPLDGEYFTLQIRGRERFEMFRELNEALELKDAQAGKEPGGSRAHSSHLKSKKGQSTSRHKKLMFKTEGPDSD
Chain of Tumour suppressor p53/oncoprotein Mdm2 (Homo sapiens, UniProt P04637+Q00987) (Q00987 whole entry): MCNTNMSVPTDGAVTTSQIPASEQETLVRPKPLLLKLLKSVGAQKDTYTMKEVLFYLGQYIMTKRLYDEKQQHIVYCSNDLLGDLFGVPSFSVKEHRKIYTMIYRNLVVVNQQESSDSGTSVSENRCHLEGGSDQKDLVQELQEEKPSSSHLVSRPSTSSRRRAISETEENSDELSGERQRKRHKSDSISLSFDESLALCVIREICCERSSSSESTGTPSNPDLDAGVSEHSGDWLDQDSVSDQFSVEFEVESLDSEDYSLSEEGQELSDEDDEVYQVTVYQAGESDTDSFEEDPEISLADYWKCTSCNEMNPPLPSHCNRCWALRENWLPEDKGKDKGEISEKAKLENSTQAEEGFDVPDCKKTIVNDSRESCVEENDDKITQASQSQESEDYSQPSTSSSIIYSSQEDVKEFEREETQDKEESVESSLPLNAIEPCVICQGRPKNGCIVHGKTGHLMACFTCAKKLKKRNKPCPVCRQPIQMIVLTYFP

[5] = tested on: A549; experiment: Selectivity ratio of IC50 for human p53-null PC3 cells to IC50 for human A549 cells expressing wild type p53; assay type: functional

Chain of Tumour suppressor p53/oncoprotein Mdm2 (Homo sapiens, UniProt Q00987) (P04637 whole entry): as the sequence (P04637 whole entry) above
Chain of Tumour suppressor p53/oncoprotein Mdm2 (Homo sapiens, UniProt Q00987) (Q00987 whole entry): as the sequence (Q00987 whole entry) above

| Structure (SMILES) | Ki [1] | IC50 [2] | IC50 [3] | Ki [4] | Ratio IC50 [5] |
| --- | --- | --- | --- | --- | --- |
| Nc1sc(-c2ccc(Cl)cc2)c(-c2ccc(Cl)cc2)c1C(=O)Nc1ccccc1 | > 50000 nM | 25 µM | > 50 µM |  |  |
| CCN(CC)CCNC(=O)Nc1sc(-c2ccc(Cl)cc2)c(-c2ccc(Cl)cc2)c1C(=O)NC1CC1 |  |  |  | Not Active |  |
| O=C(CCN1CCOCC1)Nc1sc(-c2ccc(Cl)cc2)c(-c2ccc(Cl)cc2)c1C(=O)N1CCCCC1 |  | > 25 µM | > 25 µM | Not Active |  |
| Nc1sc(-c2ccc(Cl)cc2)c(-c2ccc(Cl)cc2)c1C(=O)NC1CCCC1 | 540 nM | 6.79 µM | 21.2 µM |  |  |
| Nc1sc(-c2ccc(Cl)cc2)c(-c2ccc(Cl)cc2)c1C(=O)NC1CCC(O)CC1 (configuration not stated) | 990 nM | 0.25 µM | 5.67 µM |  | 22 |
| CC(C)(C)NC(=O)c1c(N)sc(-c2ccc(Cl)cc2)c1-c1ccc(Cl)cc1 | 810 nM | 8.85 µM | 15.1 µM |  |  |
| CS(=O)(=O)Nc1sc(-c2ccc(Cl)cc2)c(-c2ccc(Cl)cc2)c1C(=O)NC1CC1 | > 50000 nM |  |  |  |  |
| Nc1sc(-c2ccc(Cl)cc2)c(-c2ccc(Cl)cc2)c1C(=O)N1CCCC1 | 740 nM |  |  |  |  |
| Nc1sc(-c2ccc(Cl)cc2)c(-c2ccc(Cl)cc2)c1C(=O)NC1CCC1 | 1120 nM | 12.5 µM | 24.8 µM |  |  |
| COc1ccc(CNC(=O)c2c(N)sc(-c3ccc(Cl)cc3)c2-c2ccc(Cl)cc2)cc1 | 640 nM | 18.2 µM | 29.5 µM |  |  |
| CCOC(=O)Nc1sc(-c2ccc(Cl)cc2)c(-c2ccc(Cl)cc2)c1C(=O)NC1CC1 |  | 39.8 µM | 27.6 µM | Not Active |  |
| Nc1sc(-c2ccc(Cl)cc2)c(-c2ccc(Cl)cc2)c1C(=O)NC1CC1 | 540 nM |  |  |  |  |
| CC(=O)Nc1sc(-c2ccc(Cl)cc2)c(-c2ccc(Cl)cc2)c1C(=O)N1CCCCC1 | 3570 nM | 6.01 µM | 10.3 µM |  |  |
| Nc1sc(-c2ccc(Cl)cc2)c(-c2ccc(Cl)cc2)c1C(=O)N1CCCCC1 | 1210 nM | 4.62 µM | 14.3 µM |  |  |
| Nc1sc(-c2ccc(Cl)cc2)c(-c2ccc(Cl)cc2)c1C(=O)N1CCNCC1 | 6810 nM | 1.02 µM | 2.71 µM |  |  |
| Nc1sc(-c2ccc(Cl)cc2)c(-c2ccc(Cl)cc2)c1C(=O)N1CCOCC1 | 430 nM | 1.87 µM | 11.7 µM |  | 6 |
| CCCCNC(=O)c1c(N)sc(-c2ccc(Cl)cc2)c1-c1ccc(Cl)cc1 | 550 nM | 8.17 µM | 17.8 µM |  |  |
| COC(=O)c1c(N)sc(-c2ccc(Cl)cc2)c1-c1ccc(Cl)cc1 | 1520 nM |  |  |  |  |
| Nc1sc(-c2ccc(Cl)cc2)c(-c2ccc(Cl)cc2)c1C(=O)N1CCCCC1=O | 1550 nM | 1.82 µM | 4.94 µM |  |  |
| CC(C)CNC(=O)c1c(N)sc(-c2ccc(Cl)cc2)c1-c1ccc(Cl)cc1 | 4130 nM |  | 21 µM |  |  |
| CN1CCN(C(=O)c2c(N)sc(-c3ccc(Cl)cc3)c2-c2ccc(Cl)cc2)CC1 | 1520 nM | 0.59 µM | 13.1 µM |  | 22 |
| CC1CN(C(=O)c2c(N)sc(-c3ccc(Cl)cc3)c2-c2ccc(Cl)cc2)CCN1 (configuration not stated) | 17700 nM | 4.93 µM | 7.21 µM |  |  |
| O=C(NCCN1CCOCC1)Nc1sc(-c2ccc(Cl)cc2)c(-c2ccc(Cl)cc2)c1C(=O)NC1CC1 |  |  |  | Not Active |  |
| Nc1sc(-c2ccc(Cl)cc2)c(-c2ccc(Cl)cc2)c1C(=O)N1CCC(=O)CC1=O | 3520 nM | 4.09 µM | 9.23 µM |  |  |
| Nc1sc(-c2ccc(Cl)cc2)c(-c2ccc(Cl)cc2)c1C(=O)NC1CCCCC1 | 230 nM |  |  |  |  |
| Nc1sc(-c2ccc(Cl)cc2)c(-c2ccc(Cl)cc2)c1C(=O)NCc1ccccc1 | 150 nM | 16.3 µM | 31.8 µM |  |  |
| Nc1sc(-c2ccc(Cl)cc2)c(-c2ccc(Cl)cc2)c1C(=O)N1CCC(=O)CC1 | 2190 nM | 2.01 µM | 1.34 µM |  |  |
| CC1CCN(C(=O)c2c(N)sc(-c3ccc(Cl)cc3)c2-c2ccc(Cl)cc2)CC1 | 800 nM | 1.75 µM | 5.75 µM |  |  |
